Experimental data taken from ChEMBL document CHEMBL4396931, “Fluorescent analogs of peptoid-based HDAC inhibitors: Synthesis, biological activity and cellular uptake kinetics” (Bioorg Med Chem, 2019).
Calls of active or inactive are those of the source. No cut-off for these calls is given here.

Assays:
Histone deacetylase 1 = Histone deacetylase 1 (Homo sapiens, UniProt Q13547); experiment: Inhibition of recombinant human full length C-terminal Flag/His-tagged HDAC1 expressed in baculovirus infected Sf9 cells using ZMAL as substrate incubated for 90 mins by fluorometric method
[1] = Drug uptake in human OE19 cells assessed as increase in fluorescence intensity at 1.25 uM measured for every 10 sec for 30 mins by fluorescence based assay; assay type: ADME, cell-based; conditions: oe19, 0.5 h
Method in brief: (§1)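 Cells exposed to 1.25 µM compound, fluorescence recorded at Ex 370 nm / Em 530 nm every 10 s for 30 min on an epifluorescence microscope (40× objective). Treatment started 1 min before recording. Representative images taken at 15 min.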

[2] = biological target: T1, Histone deacetylase (Homo sapiens) (UniProt Q13547+O15379+Q9UBN7+Q92769+Q9UQL6+Q8WUI4+Q9BY41+Q96DB2+P56524+Q9UKV0+Q969S8); experiment: Inhibition of HDAC in human OE33 cells assessed as increase in histone H3 acetylation at 0.6 uM incubated for 48 hrs by Western blot analysis; assay type: cell-based
Method in brief: (§2)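 500,000 OE33 or 750,000 OE19 cells treated 48 h. Histones isolated, 5 µg nuclear extract run on 15% SDS-PAGE and blotted. Probed overnight at 4 °C with anti-acetyl-histone H3 (Lys9) and anti-histone H3, compared with untreated controls.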

OE33 = experiment: Antiproliferative activity against human OE33 cells assessed as reduction in cell viability incubated for 72 hrs by presto blue assay; assay type: functional
Method in brief: (§3)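 3500 cells per well seeded and grown 24 h, then exposed to compound for 72 h. Viability read with PrestoBlue reagent per manufacturer's protocol, and GI50 taken from this.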

[3] = Drug uptake in human OE33 cells assessed as increase in fluorescence intensity at 1.25 uM measured for every 10 sec for 30 mins by fluorescence based assay; assay type: ADME, cell-based; conditions: oe33, 0.5 h; method in brief: as §1
[4] = Drug uptake in human OE19 cells assessed as cytoplasmic retention at 1.25 uM measured after 30 mins by RFP-tagged histone H2B staining based confocal microscopy; assay type: ADME, cell-based; conditions: oe19, 0.5 h
Method in brief: (§4)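 Cells transfected with cDNA for histone H2B–RFP (DNA:reagent 1:1), then incubated 30 min with 1.25 µM compound. Imaged by confocal microscopy with 63× objective and 405 nm excitation.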

[5] = Drug uptake in human OE33 cells assessed as increase in fluorescence intensity at 1.25 uM measured after 15 mins by microscopic method; assay type: ADME, cell-based; conditions: oe33, 0.25 h; method in brief: as §1
[6] = biological target: T2, Protein deacetylase HDAC6 (Homo sapiens, UniProt Q9UBN7); experiment: Inhibition of recombinant human full length C-terminal GST-tagged HDAC6 expressed in baculovirus infected Sf9 cells using ZMAL as substrate incubated for 90 mins by fluorometric method
T2 sequence (Q9UBN7 whole entry): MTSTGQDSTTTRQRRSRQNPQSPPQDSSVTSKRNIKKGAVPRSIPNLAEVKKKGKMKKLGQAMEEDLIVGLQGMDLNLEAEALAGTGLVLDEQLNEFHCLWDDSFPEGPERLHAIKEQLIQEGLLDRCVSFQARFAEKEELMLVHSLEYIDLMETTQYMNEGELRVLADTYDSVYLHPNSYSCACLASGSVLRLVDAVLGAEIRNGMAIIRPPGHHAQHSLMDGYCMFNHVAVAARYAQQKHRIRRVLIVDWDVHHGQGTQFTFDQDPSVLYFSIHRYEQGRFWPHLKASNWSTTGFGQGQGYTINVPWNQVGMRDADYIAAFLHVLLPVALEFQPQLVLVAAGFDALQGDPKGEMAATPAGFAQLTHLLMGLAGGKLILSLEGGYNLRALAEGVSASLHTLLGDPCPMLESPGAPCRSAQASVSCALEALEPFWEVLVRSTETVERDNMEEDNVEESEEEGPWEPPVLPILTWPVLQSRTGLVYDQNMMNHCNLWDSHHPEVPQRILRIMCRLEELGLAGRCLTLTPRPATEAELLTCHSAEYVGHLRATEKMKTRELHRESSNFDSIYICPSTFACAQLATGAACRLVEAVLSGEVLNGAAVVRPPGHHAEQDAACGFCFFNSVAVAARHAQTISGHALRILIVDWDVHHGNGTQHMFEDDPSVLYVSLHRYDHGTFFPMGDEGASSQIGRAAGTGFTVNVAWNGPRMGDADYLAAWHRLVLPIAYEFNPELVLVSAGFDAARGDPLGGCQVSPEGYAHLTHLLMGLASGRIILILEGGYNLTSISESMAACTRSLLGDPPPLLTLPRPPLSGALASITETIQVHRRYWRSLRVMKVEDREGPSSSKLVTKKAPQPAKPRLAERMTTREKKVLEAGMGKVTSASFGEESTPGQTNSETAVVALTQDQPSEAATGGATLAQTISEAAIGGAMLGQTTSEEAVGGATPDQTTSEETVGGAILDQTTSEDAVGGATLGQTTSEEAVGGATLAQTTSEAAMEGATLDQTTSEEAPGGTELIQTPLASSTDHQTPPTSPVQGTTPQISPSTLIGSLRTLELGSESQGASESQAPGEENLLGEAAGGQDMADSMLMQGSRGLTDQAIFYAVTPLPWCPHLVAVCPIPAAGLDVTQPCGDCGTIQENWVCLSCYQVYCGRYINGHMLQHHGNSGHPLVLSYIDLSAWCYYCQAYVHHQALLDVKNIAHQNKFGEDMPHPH

[7] = Drug uptake in human OE33 cells assessed as cytoplasmic retention at 1.25 uM measured after 30 mins by RFP-tagged histone H2B staining based confocal microscopy; assay type: ADME, cell-based; conditions: oe33, 0.5 h; method in brief: as §4
[8] = Drug uptake in human OE33 cells assessed as cytoplasmic retention at 1.25 uM measured after 30 mins by RFP-tagged histone H2B staining based confocal microscopy; conditions: oe33, 30 min
[9] = biological target: T1, Histone deacetylase (Homo sapiens); experiment: Inhibition of HDAC in human OE19 cells assessed as increase in histone H3 acetylation at 0.6 uM incubated for 48 hrs by Western blot analysis; assay type: cell-based; method in brief: as §2
OE19 = experiment: Antiproliferative activity against human OE19 cells assessed as reduction in cell viability incubated for 72 hrs by presto blue assay; assay type: functional; method in brief: as §3
[10] = Drug uptake in human OE19 cells assessed as increase in fluorescence intensity at 1.25 uM measured after 15 mins by microscopic method; assay type: ADME, cell-based; conditions: oe19, 0.25 h; method in brief: as §1
Histone deacetylase 2 = Histone deacetylase 2 (Homo sapiens, UniProt Q92769); experiment: Inhibition of recombinant human full length C-terminal Flag-tagged HDAC2 expressed in baculovirus infected Sf9 cells using ZMAL as substrate incubated for 90 mins by fluorometric method; assay type: cell-based
[11] = Drug uptake in human OE19 cells assessed as cytoplasmic retention at 1.25 uM measured after 30 mins by RFP-tagged histone H2B staining based confocal microscopy; conditions: oe19, 30 min
[12] = biological target: Histone deacetylase 3/Nuclear receptor corepressor 2 (HDAC3/NCoR2) (Homo sapiens, UniProt O15379); experiment: Inhibition of recombinant human C-terminal GST/His-tagged HDAC3 (1 to 428 residues) co-expressed with human N-terminal GST-tagged NCOR2 (395 to 489 residues) in baculovirus infected Sf9 cells using ZMAL as substrate incubated for 90 mins by fluorometric method
[13] = biological target: T1, Histone deacetylase (Homo sapiens); experiment: Inhibition of HDAC in human OE19 cells assessed as increase in histone H3 acetylation at 2.25 uM incubated for 48 hrs by Western blot analysis; assay type: cell-based; method in brief: as §2
[14] = biological target: T1, Histone deacetylase (Homo sapiens); experiment: Inhibition of HDAC in human OE33 cells assessed as increase in histone H3 acetylation at 2.25 uM incubated for 48 hrs by Western blot analysis; assay type: cell-based; method in brief: as §2
[15] = biological target: T1, Histone deacetylase (Homo sapiens); experiment: Inhibition of HDAC in human OE19 cells assessed as increase in histone H3 acetylation at 6.5 uM incubated for 48 hrs by Western blot analysis; assay type: cell-based; method in brief: as §2
[16] = biological target: T1, Histone deacetylase (Homo sapiens); experiment: Inhibition of HDAC in human OE33 cells assessed as increase in histone H3 acetylation at 6.5 uM incubated for 48 hrs by Western blot analysis; assay type: cell-based; method in brief: as §2

Sequence of Histone deacetylase 2 (Q92769 whole entry): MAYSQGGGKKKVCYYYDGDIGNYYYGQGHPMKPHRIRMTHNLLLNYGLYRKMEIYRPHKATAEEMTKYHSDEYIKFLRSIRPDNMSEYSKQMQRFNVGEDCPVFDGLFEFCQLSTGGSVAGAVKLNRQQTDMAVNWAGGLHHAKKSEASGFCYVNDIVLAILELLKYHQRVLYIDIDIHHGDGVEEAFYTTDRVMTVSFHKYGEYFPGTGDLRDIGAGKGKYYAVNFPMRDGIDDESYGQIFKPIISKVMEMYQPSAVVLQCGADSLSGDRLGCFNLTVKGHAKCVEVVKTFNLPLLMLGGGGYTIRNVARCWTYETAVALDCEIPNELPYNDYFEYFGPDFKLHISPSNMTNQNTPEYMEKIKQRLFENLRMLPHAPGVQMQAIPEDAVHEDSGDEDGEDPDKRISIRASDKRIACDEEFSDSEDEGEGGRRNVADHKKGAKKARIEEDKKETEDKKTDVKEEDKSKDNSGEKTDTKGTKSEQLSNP
Sequence of Histone deacetylase 1 (Q13547 whole entry): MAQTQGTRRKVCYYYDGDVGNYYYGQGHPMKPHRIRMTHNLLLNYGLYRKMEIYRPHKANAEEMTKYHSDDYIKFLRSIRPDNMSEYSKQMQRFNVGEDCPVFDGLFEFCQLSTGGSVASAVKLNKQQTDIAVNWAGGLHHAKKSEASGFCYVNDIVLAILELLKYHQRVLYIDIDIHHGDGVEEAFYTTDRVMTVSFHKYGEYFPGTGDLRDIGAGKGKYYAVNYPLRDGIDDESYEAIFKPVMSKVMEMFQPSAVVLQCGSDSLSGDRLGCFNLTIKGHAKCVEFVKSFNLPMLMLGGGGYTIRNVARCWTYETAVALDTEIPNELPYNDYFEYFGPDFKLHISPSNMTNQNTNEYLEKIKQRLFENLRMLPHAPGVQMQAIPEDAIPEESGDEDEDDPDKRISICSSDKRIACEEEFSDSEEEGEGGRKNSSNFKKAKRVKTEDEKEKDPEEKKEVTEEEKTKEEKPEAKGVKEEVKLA
Sequence of Histone deacetylase 3/Nuclear receptor corepressor 2 (HDAC3/NCoR2) (O15379 whole entry, the tested form may be a part): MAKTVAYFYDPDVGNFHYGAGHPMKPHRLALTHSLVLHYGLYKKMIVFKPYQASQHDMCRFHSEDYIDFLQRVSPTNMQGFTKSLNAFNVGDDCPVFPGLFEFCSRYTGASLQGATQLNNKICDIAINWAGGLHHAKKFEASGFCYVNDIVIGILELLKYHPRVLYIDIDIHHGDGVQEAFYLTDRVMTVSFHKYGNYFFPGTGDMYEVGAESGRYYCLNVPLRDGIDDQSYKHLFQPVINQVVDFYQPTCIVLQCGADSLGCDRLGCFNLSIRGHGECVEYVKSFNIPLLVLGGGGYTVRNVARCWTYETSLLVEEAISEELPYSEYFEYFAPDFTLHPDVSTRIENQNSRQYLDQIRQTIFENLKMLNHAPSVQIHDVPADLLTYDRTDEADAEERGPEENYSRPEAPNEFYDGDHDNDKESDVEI
Sequence of Histone deacetylase 3/Nuclear receptor corepressor 2 (HDAC3/NCoR2) (Q9Y618 whole entry, further chain, the tested form may be a part): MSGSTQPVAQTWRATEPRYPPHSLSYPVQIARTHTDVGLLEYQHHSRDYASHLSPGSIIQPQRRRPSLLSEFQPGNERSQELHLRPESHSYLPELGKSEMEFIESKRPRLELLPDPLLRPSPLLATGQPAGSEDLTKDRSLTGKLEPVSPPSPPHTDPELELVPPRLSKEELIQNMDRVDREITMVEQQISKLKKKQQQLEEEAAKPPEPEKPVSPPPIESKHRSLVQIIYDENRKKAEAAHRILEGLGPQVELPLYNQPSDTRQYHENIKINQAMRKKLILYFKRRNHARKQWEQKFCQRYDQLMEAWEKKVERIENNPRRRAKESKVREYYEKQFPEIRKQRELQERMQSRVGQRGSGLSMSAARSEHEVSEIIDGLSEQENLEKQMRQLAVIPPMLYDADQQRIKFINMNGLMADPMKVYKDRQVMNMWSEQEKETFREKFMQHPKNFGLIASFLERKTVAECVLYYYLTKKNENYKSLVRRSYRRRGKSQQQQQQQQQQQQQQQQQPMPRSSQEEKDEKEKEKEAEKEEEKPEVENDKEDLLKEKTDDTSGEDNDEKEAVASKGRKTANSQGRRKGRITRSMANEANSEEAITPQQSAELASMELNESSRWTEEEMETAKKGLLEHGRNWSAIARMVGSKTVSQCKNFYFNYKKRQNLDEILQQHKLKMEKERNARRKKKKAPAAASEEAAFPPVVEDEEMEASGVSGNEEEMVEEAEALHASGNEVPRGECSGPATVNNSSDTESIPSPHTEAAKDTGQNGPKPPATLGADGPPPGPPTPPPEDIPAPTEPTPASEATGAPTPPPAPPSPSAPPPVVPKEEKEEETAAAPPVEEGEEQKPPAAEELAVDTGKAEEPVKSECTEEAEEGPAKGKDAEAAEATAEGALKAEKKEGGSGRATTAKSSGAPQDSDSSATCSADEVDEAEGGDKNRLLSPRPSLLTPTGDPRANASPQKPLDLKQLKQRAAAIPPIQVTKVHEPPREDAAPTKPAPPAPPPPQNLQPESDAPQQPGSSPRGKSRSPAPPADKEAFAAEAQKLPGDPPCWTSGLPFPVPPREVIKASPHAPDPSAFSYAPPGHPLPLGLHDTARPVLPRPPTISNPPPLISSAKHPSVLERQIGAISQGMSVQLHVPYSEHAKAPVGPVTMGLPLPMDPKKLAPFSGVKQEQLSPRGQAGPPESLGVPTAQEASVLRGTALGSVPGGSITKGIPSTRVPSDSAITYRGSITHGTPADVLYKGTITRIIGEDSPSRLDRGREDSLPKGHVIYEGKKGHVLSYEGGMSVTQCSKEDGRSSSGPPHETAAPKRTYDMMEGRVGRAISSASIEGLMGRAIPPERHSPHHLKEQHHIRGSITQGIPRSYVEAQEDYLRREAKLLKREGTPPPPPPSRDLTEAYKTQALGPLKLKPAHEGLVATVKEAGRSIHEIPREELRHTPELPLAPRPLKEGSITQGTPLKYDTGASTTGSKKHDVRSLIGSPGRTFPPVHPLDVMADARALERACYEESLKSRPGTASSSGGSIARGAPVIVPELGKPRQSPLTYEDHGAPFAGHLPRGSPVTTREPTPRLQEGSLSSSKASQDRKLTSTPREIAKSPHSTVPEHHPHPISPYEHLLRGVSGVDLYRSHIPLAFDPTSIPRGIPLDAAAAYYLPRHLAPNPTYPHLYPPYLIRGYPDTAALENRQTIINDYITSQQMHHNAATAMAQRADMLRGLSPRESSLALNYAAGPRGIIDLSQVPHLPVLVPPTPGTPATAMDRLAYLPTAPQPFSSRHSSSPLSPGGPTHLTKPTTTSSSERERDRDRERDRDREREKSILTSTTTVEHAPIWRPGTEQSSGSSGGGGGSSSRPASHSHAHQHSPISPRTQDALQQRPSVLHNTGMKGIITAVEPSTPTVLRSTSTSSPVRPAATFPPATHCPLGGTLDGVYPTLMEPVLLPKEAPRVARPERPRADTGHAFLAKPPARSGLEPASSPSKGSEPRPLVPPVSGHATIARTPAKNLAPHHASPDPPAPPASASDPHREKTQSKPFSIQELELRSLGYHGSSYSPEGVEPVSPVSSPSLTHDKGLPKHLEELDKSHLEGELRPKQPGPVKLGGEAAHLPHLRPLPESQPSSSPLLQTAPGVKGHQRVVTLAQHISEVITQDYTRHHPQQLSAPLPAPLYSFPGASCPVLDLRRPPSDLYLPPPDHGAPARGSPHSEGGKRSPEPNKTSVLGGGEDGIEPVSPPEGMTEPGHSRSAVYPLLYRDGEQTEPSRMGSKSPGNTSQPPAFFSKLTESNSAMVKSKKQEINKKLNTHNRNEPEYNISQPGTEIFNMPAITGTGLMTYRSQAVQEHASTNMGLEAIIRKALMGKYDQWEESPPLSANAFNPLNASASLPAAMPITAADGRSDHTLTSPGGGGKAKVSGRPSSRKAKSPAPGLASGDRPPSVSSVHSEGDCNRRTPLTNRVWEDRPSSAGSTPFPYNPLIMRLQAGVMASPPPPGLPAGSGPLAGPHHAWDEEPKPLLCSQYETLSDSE

Row | SMILES | IC50 (Histone deacetylase 1) [nM] | Drug uptake [1] | GI50 (OE33; Homo sapiens, OE33, 72 h) [nM] | Drug uptake [3] | Drug uptake [4] | Drug uptake [5] | IC50 [6] [nM] | Drug uptake [7] | Drug uptake [8] | GI50 (OE19; Homo sapiens, OE19, 72 h) [nM] | Drug uptake [10] | IC50 (Histone deacetylase 2) [nM] | Drug uptake [11] | IC50 [12] [nM] | further results
1 | CN(C)c1cccc2c(S(=O)(=O)N(CC(=O)NCc3ccccc3)Cc3ccc(C(=O)Nc4ccccc4N)cc3)cccc12 | 676 | Active | 4590 | Active | Active | Active | > 10000 | Active | Active | 9100 | Active | 668 | Active | 1130 | inhibition [2]: Active; inhibition [9]: Active
2 | O=C(CCCCCCC(=O)Nc1ccccc1)NO [VORINOSTAT] | – | – | – | – | – | – | – | – | – | – | – | – | – | – | GI50 (OE33): 1120 nM; GI50 (OE19): 1420 nM
3 | CN(C)c1cccc2c(S(=O)(=O)N(CCCCCC(=O)NO)CC(=O)NCc3ccccc3)cccc12 | 34 | Active | 776 | Active | Active | Active | 46 | Active | Active | 925 | Active | 81 | Active | 87 | inhibition [13]: Active; inhibition [14]: Active
4 | CN(C)c1cccc2c(S(=O)(=O)N(CC(=O)NCc3ccccc3)Cc3ccc(C(=O)NO)cc3)cccc12 | 915 | Active | 6230 | Active | Active | Active | 132 | Active | Active | 12900 | Active | 3500 | Active | 1020 | inhibition [15]: Active; inhibition [16]: Active
